# Data as given in ChEMBL document CHEMBL1137246, “Horseradish peroxidase inhibition and antioxidant activity of ebselen and related organoselenium compounds” (Bioorg Med Chem Lett, 2006).
# pIC50: −log10 of the molar value. The source made the active and inactive calls. The calls are words filed in the database; no cut-off is given here.
# Tests used:
# [1] = Effect on gamma irradiation-induced TBARS formation in liposomes at 50 uM; assay type: functional
# Procedure, shortened: (§1)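 Liposomal suspensions, N2O/O2-purged, pH 7.4 phosphate buffer, exposed to a constant 280 Gy γ-dose (Fricke dosimetry). Peroxidation followed as TBARS with compound at 0.025–0.150 mM. IC50 is the concentration giving 50% inhibition of lipid peroxidation.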
# [2] = Inhibition of horseradish peroxidase by spectrophotometric method; design: species or system Armoracia rusticana
# Procedure, shortened: (§2)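 HRP (70 nM) with ABTS2- as substrate, with or without selenium compound at 0.06–0.1 mM. Reaction started by adding H2O2. Initial rates taken from the absorbance change at 645 nm (ABTS radical cation). Activity without compound set to 100%.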
# [3] = test system: Armoracia rusticana; experiment: Inhibition of horseradish peroxidase at 100 uM; procedure, shortened: as §2
# [4] = Inhibition of gamma radiation-induced lipid peroxidation in liposomes; assay type: functional; procedure, shortened: as §1
# [5] = Glutathione peroxidase activity assessed by GSH-GSSG coupled assay; assay type: functional
# Procedure, shortened: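 GPx-like activity measured by GSH–GSSG coupled assay: glutathione reductase 0.3 U/ml, NADPH 0.25 mM, GSH 0.5–6 mM, compound 0.025 mM (in methanol, 2% in buffer), H2O2 1 mM substrate. NADPH loss at 340 nm fitted to an exponential; initial rates from ε 6220 M-1 cm-1, corrected for uncatalysed H2O2–GSH reaction. Km and Vmax from Lineweaver–Burk plots.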
# [6] = Antioxidant activity assessed by singlet oxygen quenching ability; assay type: functional
# [7] = Inhibition of gamma radiation-induced lipid peroxidation in liposomes at 200 uM; assay type: functional
# [8] = Antioxidant activity assessed by singlet oxygen quenching ability at 1mM; assay type: functional
Compound,Activity ([1]; Liposome),pIC50 [2],inhibition [3] [%],pIC50 [4],Km [5] [mM],Activity [6],inhibition [7] [%],Activity [8],Activity [1]
C[Se]c1ccccc1C(=O)Nc1ccccc1,Active,< 4.00,25.5,4.00,5.25,Active,–,–,–
O=C(Nc1ccccc1)c1ccccc1[Se][Se]c1ccccc1C(=O)Nc1ccccc1 [EBSELEN DISELENIDE],Active,4.30,–,–,–,–,19,inactive,–
O=C(Nc1ccccc1)c1ccccc1[Se]Cc1ccccc1,Active,< 4.00,33.1,4.12,2.2,Active,–,–,–
O=c1c2ccccc2[se]n1-c1ccccc1 [EBSELEN],–,4.77,–,4.60,13.2,Active,–,–,Active
O=C(Nc1ccccc1)c1ccccc1[Te][Te]c1ccccc1C(=O)Nc1ccccc1 [EBSELEN DITELLURIDE],Active,4.76,–,3.76,2.3,Active,–,–,–
